Data on 3 compounds can be found in ChEMBL document CHEMBL1671789, “Evaluation of quinazoline analogues as glucocerebrosidase inhibitors with chaperone activity” (J Med Chem, 2011).

The term ΔTm denotes the change in melting temperature against a reference sample.

Experiment [1] concerns T1, Lysosomal acid glucosylceramidase (Homo sapiens), P04062 [N409S].
T1 sequence (whole entry): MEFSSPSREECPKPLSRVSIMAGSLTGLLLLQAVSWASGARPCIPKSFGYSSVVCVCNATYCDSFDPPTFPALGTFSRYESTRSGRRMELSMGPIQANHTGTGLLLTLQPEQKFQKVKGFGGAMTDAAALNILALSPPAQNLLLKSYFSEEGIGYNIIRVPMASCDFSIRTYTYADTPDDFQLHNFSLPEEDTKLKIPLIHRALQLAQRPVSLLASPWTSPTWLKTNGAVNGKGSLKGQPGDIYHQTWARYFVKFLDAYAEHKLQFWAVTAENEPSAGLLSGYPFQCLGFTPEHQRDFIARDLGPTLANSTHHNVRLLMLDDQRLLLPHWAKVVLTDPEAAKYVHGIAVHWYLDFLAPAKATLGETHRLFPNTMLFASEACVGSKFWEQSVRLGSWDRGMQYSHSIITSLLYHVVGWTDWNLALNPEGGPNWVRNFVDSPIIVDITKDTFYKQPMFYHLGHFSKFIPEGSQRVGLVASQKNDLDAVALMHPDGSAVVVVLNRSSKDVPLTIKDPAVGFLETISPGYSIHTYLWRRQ
As to the kind of experiment: Increase of GCase N370S mutant trafficking to lysosomes in human fibroblast cells assessed as colocalization of Gcase with Lamp2 at 5 uM after 5 days by immunofluorescence method. It counts as cell-based. In outline:
(§1)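 Primary dermal fibroblasts from N370S/N370S Gaucher patients and a control, in chamber slides. Compounds given for five days, range 1 nM to 25 μM. Cells fixed in 3% paraformaldehyde and permeabilized with 0.1% Triton-X. Stained with rabbit anti-GCase R386 (1:500) and mouse anti-LAMP1 or LAMP-2 (1:100), then Alexa-conjugated secondaries and DAPI. Imaged by confocal microscopy for GC/LAMP2 colocalization.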

In experiment [2] the target is T2, Lysosomal acid glucosylceramidase (Homo sapiens) (UniProt P04062).
T2 sequence (whole entry): T1 sequence (whole entry) with S409N
Nature of the experiment: Increase of GCase trafficking to lysosomes in human fibroblast cells assessed as colocalization of Gcase with Lamp2 at 5 uM after 5 days by immunofluorescence method. Type of experiment: cell-based. An outline of the steps:
as §1

A short description of experiment [3]: Inhibition of alpha-glucosidase.
Experiment [4] can be described thus: Inhibition of alpha-galactosidase.
Experiment [5] deals with T2, Lysosomal acid glucosylceramidase (Homo sapiens). As to the kind of experiment: Binding affinity to recombinant Gcase assessed as change in melting temperature at 600 uM by fluorescence thermal shift technique. An outline of the steps: (§2)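 Differential scanning fluorometry on recombinant wild-type GC at 2 μM final with SYPRO Orange, in 150 mM phosphate/citrate pH 4.8. 12-point DMSO dilution series, final 0.1–600 μM, 2% DMSO final; DMSO-only control. Heated 20 to 95 °C at 0.1 °C/s. Fluorescence read at 490 nm excitation, 575 nm emission. Tm derived from melt curves; shift is relative to the protein-only control.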

Experiment [6] shares this target. As to the kind of experiment: Binding affinity to recombinant Gcase assessed as change in melting temperature at 500 uM by fluorescence thermal shift technique. In outline: as §2
For experiment [7] the target is unchanged. Nature of the experiment: Binding affinity to recombinant Gcase assessed as change in melting temperature at 400 uM by fluorescence thermal shift technique. In outline:
as §2

Experiment [8] shares this target. Nature of the experiment: Binding affinity to recombinant Gcase assessed as change in melting temperature at 300 uM by fluorescence thermal shift technique. In outline: as §2
Experiment [9] has the same target.
The target is the same in experiment [10]. The source holds these as a separate data set.
Experiment [11] has the same target. This is another data set of the same source.
Experiment [12] has the same target. This is another data set of the same source.
Experiment [13] has the same target. The source holds these as a separate data set.
The target is the same in experiment [14]. This is another data set of the same source.
Experiment [15] shares this target. This is another data set of the same source.
The test system of experiment [16] is T1, Lysosomal acid glucosylceramidase (Homo sapiens), P04062 [N409S]. Nature of the experiment: Increase of GCase N370S mutant trafficking to lysosomes in human fibroblast cells assessed as colocalization of Gcase with Lamp2 at 10 uM after 5 days by immunofluorescence method. It counts as cell-based. An outline of the steps:
as §1

For experiment [17], the target named is T2, Lysosomal acid glucosylceramidase (Homo sapiens). Nature of the experiment: Increase of GCase trafficking to lysosomes in human fibroblast cells assessed as colocalization of Gcase with Lamp2 at 10 uM after 5 days by immunofluorescence method. It counts as cell-based. In outline:
as §1

Changes are numbered by the printed parent chain. The source made the active and inactive calls.

For `O=S(=O)(c1ccc2c(c1)OCCO2)N1CCN(c2nc(-c3cccs3)nc3ccccc23)CC1`, the result in experiment [1] and in experiment [2] was Active. The outcome in experiment [3] and in experiment [4] was inactive. The ΔTm in experiment [5] stood at 24.3 °C; in experiment [6], 23.4 °C; in experiment [7], 22.8 °C; in experiment [8], 22.8 °C; in experiment [9] it was 20.7 °C; in [10], 19.3 °C. Besides, the ΔTm was 13.3 °C in [11]; 11.7 °C in [12]; 5.39 °C in [13]; 0.24 °C in experiment [14]; 0.37 °C in experiment [15].
Turning to `COc1ccccc1S(=O)(=O)N1CCN(c2nc(-c3cccs3)nc3ccccc23)CC1`, the result in experiment [1] and in experiment [2] was Active. The result in experiment [3] and in experiment [4] was inactive. The ΔTm in experiment [6] is 7.69 °C; in experiment [7], 8.09 °C; in [8], 7.48 °C; in [9], 6.86 °C; in experiment [10] it was 3.97 °C; in [11] it was -0.76 °C. Also, the thermal shift (ΔTm) was -0.01 °C in experiment [12], 0.55 °C in experiment [14] and 0.6 °C in [15].
Take `OC[C@H]1CNC[C@@H](O)[C@@H]1O`: the outcome in experiment [16] and in [17] was Active. The outcome in [3] and in experiment [4] was inactive. The shift in melting temperature (ΔTm) in experiment [6] turned out to be 8.75 °C; in [7], 9.56 °C; in experiment [8], 8.98 °C; in experiment [9], 8.25 °C; in experiment [10], 7.94 °C; in [11] it was 6.72 °C. The ΔTm turned out to be 5.5 °C in experiment [12], 1.16 °C in experiment [14] and 0.4 °C in experiment [15].
